Columns and labels:
Dihydrofolate reductase = biological target: T1, Dihydrofolate reductase (Homo sapiens, UniProt P00374); experiment: Inhibition of human DHFR
T1 sequence (P00374 whole entry): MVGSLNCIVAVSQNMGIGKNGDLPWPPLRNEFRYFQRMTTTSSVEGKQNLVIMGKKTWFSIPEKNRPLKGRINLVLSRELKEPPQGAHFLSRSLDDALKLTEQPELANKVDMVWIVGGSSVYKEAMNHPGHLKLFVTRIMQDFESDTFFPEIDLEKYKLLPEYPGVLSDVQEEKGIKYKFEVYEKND
Outline: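 Steady-state spectrophotometric assay at 340 nm, run separately for DHFR and TS reactions. Compound preincubated 30 min with enzyme and substrates before starting the reaction. Identical enzyme and ligand concentrations for all targets. DMSO-matched blank; rates normalized to it. IC50 as mean ± standard deviation.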

[1] = Inhibition of DHFR activity of Cryptosporidium hominis thymidylate synthase-dihydrofolate reductase beta face mutant by steady state kinetic assay
Outline: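 Recombinant bifunctional TS–DHFR, Beta Face crossover-helix mutant, expressed in E. coli BL21. DHFR reaction was followed spectroscopically at 340 nm under steady-state conditions. Helix mimetic was added from a DMSO stock and preincubated with enzyme and substrates for 30 minutes before the reaction was started. Rates were normalized to a matched DMSO blank and fit as dose–response to give the IC50, reported as mean ± SD.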

Cryptosporidium hominis = experiment: Inhibition of DHFR activity of Cryptosporidium hominis thymidylate synthase-dihydrofolate reductase beta face mutant by steady state kinetic assay relative wild type TS-DHFR
Outline: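 Bifunctional TS–DHFR enzymes (wild type and crossover-helix mutants) were over-expressed in E. coli BL21 and purified. DHFR activity was followed at 340 nm by steady-state spectroscopy. Enzyme and substrates were preincubated with mimetic for 30 min before starting the reaction. Rates were normalized to a matched DMSO blank. Enzyme and ligand concentrations were the same for each target, and IC50 was given as mean ± SD.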

In the case of `CC(C)CN(C(=O)Nc1ccc(CCC(=O)O)cc1Cc1ccccc1)C(=O)c1ccc(OCC(=O)O)c(Cc2ccccc2)c1`, the IC50 (Dihydrofolate reductase) is reported as greater than 1000 µM, the IC50 [1] is reported as 18 µM and the Ratio IC50 (Cryptosporidium hominis) is reported as 10.
